Data set [1] concerns HEK293. In words: Cytotoxicity against human HEK293 cells up to 55 uM after 72 hrs by MTT assay. It is filed as cell-based. To be noted: hek293, 72 h. The procedure, abridged: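 HEK293 cells seeded at 5×10^3 per well, grown 24 h at 37°C, then medium replaced with compound-containing medium over a concentration range; 72 h exposure; MTT (5 mg/mL stock) added for 4 h at 37°C, formazan dissolved in DMSO, absorbance read at 570 nm. Triplicate per concentration, experiment repeated three times.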

Data set [2] relates to MGC-803. As to the kind of experiment: Cell cycle arrest in human MGC803 cells assessed as accumulation at G0/G1 phase at 1 uM after 24 hrs by propidium iodide staining-based flow cytometry. It is filed as functional. The procedure, abridged:
(§1)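 Exponentially growing MGC-803 cells (5×10^5) treated at 0, 0.25, 0.5 or 1.0 µmol/L for 12 or 24 h; cells collected, fixed in ice-cold 70% ethanol, treated with buffer containing RNAse A and 0.1% Triton X-100, stained with PI; DNA content analysed by flow cytometry to give percentages of cells in G1, S and G2/M phases.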
On the technique in general: A flow cytometer gives signals particle by particle.

For data set [3], the system named is MGC-803. As to the kind of experiment: Cell cycle arrest in human MGC803 cells assessed as accumulation at G2/M phase at 0.25 uM after 24 hrs by propidium iodide staining-based flow cytometry. It is filed as functional. An outline of the steps: as §1
Data set [4] has as its system MGC-803. In words: Cell cycle arrest in human MGC803 cells assessed as accumulation at G2/M phase at 0.5 uM after 12 hrs by propidium iodide staining-based flow cytometry. It is filed as functional. The procedure, abridged: as §1
For data set [5], the system named is MCF7. As to the kind of experiment: Cytotoxicity against human MCF7 cells after 72 hrs by MTT assay. Type of data set: functional, cell-based. Particulars: MCF7, 72 h.
The test system of data set [6] is MGC-803. As to the kind of experiment: Induction of apoptosis in human MGC803 cells assessed as nuclear fragmentation at 0.25 to 1 uM after 12 hrs by Hoechst 33258 staining-based fluorescence microscopy. Type of data set: functional, cell-based. An outline of the steps: (§2)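 MGC-803 cells seeded at 8×10^3 cells/well, treated 12 h at 0, 0.25, 0.5 or 1.0 µmol/L; cells collected, fixed, stained 20 min with Hoechst 33258, washed with PBS; nuclear shrinkage, chromatin condensation, intense fluorescence and fragmentation scored by fluorescence microscopy.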

For data set [7], the system named is MGC-803. As to the kind of experiment: Cell cycle arrest in human MGC803 cells assessed as reduction in G1 phase accumulation after 12 to 24 hrs by propidium iodide staining-based flow cytometry. Type of data set: functional. The procedure, abridged:
as §1

Data set [8] deals with MGC-803. In words: Cell cycle arrest in human MGC803 cells assessed as reduction in S phase accumulation after 12 to 24 hrs by propidium iodide staining-based flow cytometry. Type of data set: functional. The procedure, abridged: as §1
Data set [9] relates to MGC-803. As to the kind of experiment: Cell cycle arrest in human MGC803 cells assessed as accumulation at G2/M phase at 0.25 uM after 12 hrs by propidium iodide staining-based flow cytometry. It is filed as functional. The procedure, abridged: as §1
Data set [10] deals with MGC-803. In words: Cell cycle arrest in human MGC803 cells assessed as reduction in G1 phase accumulation at 0.25 to 1 uM by propidium iodide staining-based flow cytometry. It is filed as functional. To be noted: TDE = time-dependent effect. The procedure, abridged:
as §1

The test system of data set [11] is MGC-803. In words: Cell cycle arrest in human MGC803 cells assessed as accumulation at S phase at 1 uM after 12 hrs by propidium iodide staining-based flow cytometry. It is filed as functional. The procedure, abridged: as §1
The subject of data set [12] is MGC-803. As to the kind of experiment: Cell cycle arrest in human MGC803 cells assessed as accumulation at G0/G1 phase at 0.25 uM after 24 hrs by propidium iodide staining-based flow cytometry. It is filed as functional. An outline of the steps: as §1
Data set [13] relates to MGC-803. In words: Cell cycle arrest in human MGC803 cells assessed as accumulation at G0/G1 phase at 0.5 uM after 24 hrs by propidium iodide staining-based flow cytometry. Type of data set: functional. The procedure, abridged: as §1
Data set [14] can be described thus: Cytotoxicity against human EC9706 cells after 72 hrs by MTT assay. Type of data set: functional, cell-based. To be noted: EC9706, 72 h. In general terms: Formazan colour is commonly taken as a measure of viable cells.
Data set [15] deals with MGC-803. In words: Cell cycle arrest in human MGC803 cells assessed as accumulation at G2/M phase at 1 uM after 12 hrs by propidium iodide staining-based flow cytometry. Type of data set: functional. An outline of the steps: as §1
The subject of data set [16] is MGC-803. In words: Cell cycle arrest in human MGC803 cells assessed as accumulation at S phase at 0.5 uM after 12 hrs by propidium iodide staining-based flow cytometry. Type of data set: functional. An outline of the steps: as §1
Data set [17] relates to MGC-803. In words: Cell cycle arrest in human MGC803 cells assessed as accumulation at S phase at 0.25 uM after 12 hrs by propidium iodide staining-based flow cytometry. It is filed as functional. An outline of the steps: as §1
For data set [18], the system named is MGC-803. In words: Cell cycle arrest in human MGC803 cells assessed as reduction in S phase accumulation at 0.25 to 1 uM by propidium iodide staining-based flow cytometry. Type of data set: functional. Particulars: TDE = time-dependent effect. An outline of the steps: as §1
In data set [19] the test system is MGC-803. As to the kind of experiment: Cell cycle arrest in human MGC803 cells assessed as accumulation at S phase at 0.5 uM after 24 hrs by propidium iodide staining-based flow cytometry. It is filed as functional. The procedure, abridged: as §1
For data set [20], the system named is MGC-803. In words: Cell cycle arrest in human MGC803 cells assessed as accumulation at G0/G1 phase at 0.5 uM after 12 hrs by propidium iodide staining-based flow cytometry. Type of data set: functional. The procedure, abridged: as §1
For data set [21], the system named is MGC-803. As to the kind of experiment: Cell cycle arrest in human MGC803 cells assessed as accumulation at G2/M phase at 1 uM after 24 hrs by propidium iodide staining-based flow cytometry. Type of data set: functional. An outline of the steps:
as §1

In data set [22] the test system is MGC-803. In words: Cell cycle arrest in human MGC803 cells assessed as accumulation at S phase at 0.25 uM after 24 hrs by propidium iodide staining-based flow cytometry. Type of data set: functional. An outline of the steps:
as §1

The test system of data set [23] is MGC-803. In words: Cell cycle arrest in human MGC803 cells assessed as accumulation at G2/M phase at 0.25 to 1 uM by propidium iodide staining-based flow cytometry. It is filed as functional. Particulars: TDE = time-dependent effect. An outline of the steps:
as §1

Data set [24] has as its system MGC-803. As to the kind of experiment: Cell cycle arrest in human MGC803 cells assessed as accumulation at G2/M phase at 0.5 uM after 24 hrs by propidium iodide staining-based flow cytometry. Type of data set: functional. The procedure, abridged: as §1
Data set [25] concerns MGC-803. In words: Cell cycle arrest in human MGC803 cells assessed as accumulation at G0/G1 phase at 0.25 uM after 12 hrs by propidium iodide staining-based flow cytometry. Type of data set: functional. An outline of the steps:
as §1

For data set [26], the system named is MGC-803. As to the kind of experiment: Cell cycle arrest in human MGC803 cells assessed as accumulation at G0/G1 phase at 1 uM after 12 hrs by propidium iodide staining-based flow cytometry. It is filed as functional. An outline of the steps: as §1
In data set [27] the test system is MGC-803. As to the kind of experiment: Cell cycle arrest in human MGC803 cells assessed as accumulation at S phase at 1 uM after 24 hrs by propidium iodide staining-based flow cytometry. It is filed as functional. The procedure, abridged:
as §1

Data set [28] deals with MGC-803. In words: Cell cycle arrest in human MGC803 cells assessed as accumulation at G2/M phase after 12 to 24 hrs by propidium iodide staining-based flow cytometry. Type of data set: functional. The procedure, abridged: as §1
Data set [29] relates to MGC-803. In words: Cytotoxicity against human MGC803 cells after 72 hrs by MTT assay. Type of data set: functional, cell-based. To be noted: MGC-803, 72 h.
The test system of data set [30] is MGC-803. As to the kind of experiment: Induction of apoptosis in human MGC803 cells assessed as nuclear shrinkage at 0.25 to 1 uM after 12 hrs by Hoechst 33258 staining-based fluorescence microscopy. It is filed as functional, cell-based. The procedure, abridged: as §2
The subject of data set [31] is SMMC-7721. In words: Cytotoxicity against human SMMC7721 cells after 72 hrs by MTT assay. Particulars: SMMC-7721, 72 h. It is filed as functional, cell-based.
The test system of data set [32] is MGC-803. In words: Induction of apoptosis in human MGC803 cells assessed as chromatin condensation at 0.25 to 1 uM after 12 hrs by Hoechst 33258 staining-based fluorescence microscopy. Type of data set: functional, cell-based. The procedure, abridged: as §2

Activity calls are given as the source filed them. No cut-off for these calls is given here.

As a reminder, the IC50 is the concentration that gives 50% inhibition. High values mean lower potency, low ones higher potency.

Regarding `CC(C)NC(=O)N1CCN(C(=S)SCc2cn(Cc3ccccc3F)nn2)CC1`, the Activity result is “Non-toxic” in data set [1]; 2.99% in data set [2]; 32.93% in [3]; 50.35% in [4]; “Dose-dependent effect” in data set [7]; “Dose-dependent effect” in [8]. Besides, the Activity is 21.86% in [9]; “tde” in data set [10]; 39.11% in [11]; 31.47% in [12]; 10.9% in [13]; 59.86% in data set [15]. In addition, the Activity in [16] was 26.26%; in data set [17], 39.06%; in data set [18], “tde”; in data set [19], 17.4%; in data set [20], 19.1%; in data set [21], 74.95%. Moreover, the Activity is 35.96% in [22]; “tde” in data set [23]; 68.71% in data set [24]; 38.7% in data set [25]; 6.02% in data set [26]; 15.66% in [27]. The Activity entry in data set [28] was “Dose-dependent effect”. Further, the IC50 in data set [5] is 1.86 µM; in [14], 20.8 µM; in data set [29], 1.62 µM; in [31] it was 7.13 µM. The result in data set [6], in data set [30] and in data set [32] was Active.

Turning to `CCNC(=O)N1CCN(C(=S)SCc2cn(Cc3ccccc3F)nn2)CC1`, the IC50 in [5] was 5.76 µM; in data set [14] it was 23.7 µM; in data set [29], 2.83 µM; in data set [31], > 128 µM.

Take `CC(C)NC(=O)N1CCN(C(=S)SCc2cn(Cc3ccc(Cl)cc3)nn2)CC1`: the IC50 was > 128 µM in data set [5], 25.6 µM in data set [14], 19.9 µM in data set [29] and > 128 µM in data set [31].

As for `COc1ccc(Cn2cc(CSC(=S)N3CCN(C(=O)NC(C)C)CC3)nn2)cc1`, the IC50 in data set [5] is 19.6 µM; in [14], > 128 µM; in data set [29], 99.2 µM; in data set [31], > 128 µM.

Take `CCNC(=O)N1CCN(C(=S)SCc2cn(Cc3ccc(F)cc3)nn2)CC1`: the IC50 in data set [5] was found to be 3.66 µM; in data set [14], 27.8 µM; in data set [29] it was 2.17 µM; in data set [31], 44.4 µM.

`CCN(C)C(=O)N1CCN(C(=S)SCc2cn(Cc3ccc(C)cc3)nn2)CC1`: the IC50 in data set [5] was 40.1 µM; in [14], 70.6 µM; in [29] it was 8.27 µM; in [31], > 128 µM.

Regarding `COc1cc(Cn2cc(CSC(=S)N3CCN(C(=O)NC(C)C)CC3)nn2)cc(OC)c1OC`, the 50% inhibitory concentration (IC50) in data set [5], in data set [14], in data set [29] and in data set [31] was > 128 µM in each case.

With `CCN(C)C(=O)N1CCN(C(=S)SCc2cn(Cc3ccc(OC)cc3)nn2)CC1`, the half-maximal inhibitory concentration (IC50) in data set [5] is 21.4 µM; in data set [14] it was > 128 µM; in data set [29], 87.9 µM; in [31] it was > 128 µM.

Take `CCNC(=O)N1CCN(C(=S)SCc2cn(Cc3ccc(C)cc3)nn2)CC1`: the half-maximal inhibitory concentration (IC50) was > 128 µM in [5], > 128 µM in [14], 19.8 µM in data set [29] and > 128 µM in [31].

As for `Cc1ccc(Cn2cc(CSC(=S)N3CCN(C(N)=O)CC3)nn2)cc1`, the IC50 was > 128 µM in data set [5], > 128 µM in data set [14], 29.9 µM in data set [29] and > 128 µM in data set [31].

Source of the values: ChEMBL document CHEMBL2390884, “Design, synthesis and antiproliferative activity studies of novel 1,2,3-triazole-dithiocarbamate-urea hybrids” (Eur J Med Chem, 2013).
